Active and inactive are the calls of the source. The rule behind the calls is not given here.
Tests used:
[1] = system: Rattus norvegicus; test: Wound healing activity in po dosed Swiss albino rat incision wound model assessed as increase in dry weight of granulation tissue after 24 hrs; assay type: functional, organism-based
[2] = system: Rattus norvegicus; test: Wound healing activity in po dosed Swiss albino rat dead space wound model assessed as granuloma epithelialization and collagenation; assay type: functional, organism-based
[3] = system: Rattus norvegicus; test: Wound healing activity in po dosed Swiss albino rat dead space wound model assessed as wet weight of granulation tissue per 100 gm after 24 hrs; assay type: functional
Outline: (§1)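 Oral dosing by feeding tube of a 4 mg/mL suspension in 1% (w/v) Tween-80, prepared fresh. Ten groups of four animals: untreated control, a 0.2% (w/w) nitrofurazone ointment reference, and eight test groups. Granulation tissue was weighed wet and dry, and its breaking strength was measured. Values are mean ± SE of 4 animals, analysed by one-way ANOVA with Tukey's test against control.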

[4] = system: Rattus norvegicus; test: Wound healing activity in po dosed Swiss albino rat dead space wound model assessed as dry weight of granulation tissue per 100 gm after 24 hrs; assay type: functional; outline: as §1
[5] = system: Rattus norvegicus; test: Wound healing activity in po dosed Swiss albino rat dead space wound model assessed as skin breaking strength after 10 days; assay type: functional; outline: as §1
[6] = system: Rattus norvegicus; test: Wound healing activity in po dosed Swiss albino rat incision wound model assessed as skin breaking strength after 10 days; assay type: functional
[7] = system: Rattus norvegicus; test: Wound healing activity in po dosed Swiss albino rat incision wound model assessed as increase in wet weight of granulation tissue after 24 hrs; assay type: functional, organism-based

COc1ccc(C(=O)c2ccc(OCC(=O)N3CCC(CCCC4CCN(C(=S)Nc5ccccc5Cl)CC4)CC3)cc2)c(OC)c1
Activity [1]: Active
Activity [2]: Active
Activity [3]: 134.79 mg
Activity [4]: 26.04 mg
Activity [5]: 623.25 g
Activity [6]: 748.38 g
Activity [7]: Active

COc1ccc(C(=O)c2ccc(OCC(=O)N3CCC(CCCC4CCN(C(=S)Nc5ccc(F)cc5)CC4)CC3)cc2)c(OC)c1
Activity [1]: Active
Activity [2]: Active
Activity [3]: 122.94 mg
Activity [4]: 26.27 mg
Activity [5]: 645.69 g
Activity [6]: 760.88 g
Activity [7]: Active

COc1ccc(NC(=O)N2CCC(CCCC3CCN(C(=O)COc4ccc(C(=O)c5ccc(OC)cc5OC)cc4)CC3)CC2)cc1
Activity [3]: 112.48 mg
Activity [4]: 21.59 mg
Activity [5]: 414.19 g
Activity [6]: 503.89 g

COc1ccc(C(=O)c2ccc(OCC(=O)N3CCC(CCCC4CCN(C(=O)Nc5ccc(Cl)cc5Cl)CC4)CC3)cc2)c(OC)c1
Activity [3]: 79 mg
Activity [4]: 17.81 mg
Activity [5]: 361.6 g
Activity [6]: 445.12 g

COc1ccc(C(=O)c2ccc(OCC(=O)N3CCC(CCCC4CCN(C(=O)Nc5ccccc5Cl)CC4)CC3)cc2)c(OC)c1
Activity [2]: Active
Activity [3]: 104.85 mg
Activity [4]: 21.01 mg
Activity [5]: 541.82 g
Activity [6]: 605.49 g

COc1ccc(C(=O)c2ccc(OCC(=O)N3CCC(CCCC4CCN(C(=O)Nc5ccc(F)cc5)CC4)CC3)cc2)c(OC)c1
Activity [3]: 91.31 mg
Activity [4]: 17.8 mg
Activity [5]: 451.6 g
Activity [6]: 552.06 g

COc1ccc(NC(=S)N2CCC(CCCC3CCN(C(=O)COc4ccc(C(=O)c5ccc(OC)cc5OC)cc4)CC3)CC2)cc1
Activity [3]: 80.54 mg
Activity [4]: 12.36 mg
Activity [5]: 355.42 g
Activity [6]: 675 g

NC(=O)N/N=C/c1ccc([N+](=O)[O-])o1 [NITROFURAZONE]
Activity [6]: 875 g

COc1ccc(C(=O)c2ccc(OCC(=O)N3CCC(CCCC4CCN(C(=S)Nc5ccc(Cl)cc5Cl)CC4)CC3)cc2)c(OC)c1
Activity [3]: 88.02 mg
Activity [4]: 21.02 mg
Activity [5]: 619.15 g
Activity [6]: 612.5 g

— ChEMBL document CHEMBL1153585, “Evaluation of in vivo wound-healing potential of 2-[4-(2,4-dimethoxy-benzoyl)-phenoxy]-1-[4-(3-piperidin-4-yl-propyl)-piperidin-1-yl]-ethanone derivatives” (2009)
